Data set [1] concerns Staphylococcus aureus. Nature of the data set: Antimicrobial activity against hospital acquired methicillin-resistant and vancomycin-intermediate Staphylococcus aureus NRS126 obtained from patient with bloodstream infection by broth microdilution method at pH 7.4. It counts as functional. The essentials: (§1)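 Minimal inhibitory concentration by broth microdilution at pH 7.4, read in mg/liter. The MRSA genotype was confirmed by mecA PCR, and the SCCmec subgroup was assigned by multiplex PCR.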

Data set [2] concerns Staphylococcus aureus. Nature of the data set: Antimicrobial activity against intracellular beta-lactamase negative methicillin-susceptible Staphylococcus aureus ATCC 25923 infected in human keratinocytes assessed as increase in bacterial count from original inoculum at low compound concentration after 24 hrs at pH 7.4. It counts as functional. A digest of the protocol:
(§2)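 Primary human skin keratinocytes or Calu-3 bronchial epithelial cells infected with MSSA ATCC 25923 at 5 × 10⁷ to 1 × 10⁸ bacteria/ml, 2 h internalization. Postphagocytosis inoculum 1.5 × 10⁶ to 3.0 × 10⁶ CFU/mg protein. Cloxacillin concentration range for 24 h; CFU/mg protein change vs. inoculum (n = 3). Hill fit gives Emin/Emax; static concentration by graphical interpolation.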

Data set [3] has as its system Staphylococcus aureus. Nature of the data set: Antimicrobial activity against intracellular beta-lactamase negative methicillin-susceptible Staphylococcus aureus ATCC 25923 infected in human keratinocytes assessed as decrease in bacterial growth after 24 hrs at pH 7.4. The note with it: ATCC 25923, 24 h. The class given is functional, organism-based. A digest of the protocol: (§3)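 Primary human skin keratinocytes or Calu-3 bronchial epithelial cells, given an inoculum of 5 × 10⁷ to 1 × 10⁸ bacteria/ml and 2 h for internalization. Post-phagocytosis load 1.5 × 10⁶ to 3.0 × 10⁶ CFU per mg cell protein. Cloxacillin dose range in mg/liter for 24 h, n = 3. Hill-derived Emin, Emax and EC50; static concentration interpolated.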

In data set [4] the test system is Staphylococcus aureus. Briefly: Antimicrobial activity against hospital acquired methicillin-resistant Staphylococcus aureus HMC546 infected in human THP-1 cells assessed as decrease in bacterial growth after 24 hrs at pH 5.5. It counts as functional, organism-based. The following applies: HMC546, THP-1, 24 h. A digest of the protocol:
(§4)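 Bacteria phagocytosed by unactivated human THP-1 macrophages, then incubated 24 h with extracellular antibiotic at about 0.01× to 100× the pH 5.5 broth MIC. CFU per mg cell protein counted against the original inoculum, n = 3. A Hill-equation fit (slope factor 1) gave Emin and Emax, extrapolated to infinitely low and high concentration, and EC50. Static concentration was graphically interpolated.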

Data set [5] concerns Staphylococcus aureus. Briefly: Antimicrobial activity against Panton-valentine leukocidin positive community acquired methicillin-resistant Staphylococcus aureus N4042228 by broth microdilution method at pH 7.4. The class given is functional. The essentials:
as §1
Background: Dilution methods test growth across graded concentrations, often in twofold steps.

Data set [6] concerns Staphylococcus aureus. Nature of the data set: Bacteriostatic activity against intracellular beta-lactamase negative methicillin-susceptible Staphylococcus aureus ATCC 25923 infected in human Calu3 cells assessed as decrease in bacterial growth after 24 hrs at pH 7.4. The class given is functional, Calu-3. A digest of the protocol:
as §2

Data set [7] deals with Staphylococcus aureus. Briefly: Antimicrobial activity against intracellular beta-lactamase negative methicillin-susceptible Staphylococcus aureus ATCC 25923 infected in human Calu3 cells assessed as increase in bacterial count from original inoculum at low compound concentration after 24 hrs at pH 7.4. It counts as functional, Calu-3. The essentials:
as §2

The subject of data set [8] is Staphylococcus aureus. Nature of the data set: Bacteriostatic activity against intracellular hospital acquired methicillin-resistant Staphylococcus aureus ATCC 33591 infected in activated human THP-1 cells assessed as decrease in bacterial growth after 24 hrs at pH 7.4. It counts as functional. The essentials: (§5)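 THP-1 cells activated by 24-h culture with phorbol myristate acetate 2 mg/liter, then infected like unactivated THP-1. Cloxacillin dose range in mg/liter for 24 h. CFU per mg cell protein relative to the original inoculum, n = 3. Emin and Emax extrapolated from a Hill fit (slope 1), with EC50 as total drug; static concentration by graphical interpolation.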

The test system of data set [9] is Staphylococcus aureus. Briefly: Antimicrobial activity against hospital acquired methicillin-resistant Staphylococcus aureus ATCC 33591 infected in human THP-1 cells assessed as decrease in bacterial growth after 24 hrs at pH 5.5. The class given is functional, organism-based. The note with it: ATCC 33591, THP-1, 24 h. A digest of the protocol: as §4
The test system of data set [10] is Staphylococcus aureus. Nature of the data set: Antimicrobial activity against hospital acquired methicillin-resistant Staphylococcus aureus N4120210 obtained from urinary tract infection of patient infected in human THP-1 cells assessed as decrease in bacterial count from original inoculum at high compound concentration after 24 hrs at pH 5.5. The class given is functional, Urine. A digest of the protocol:
as §4

Data set [11] deals with Staphylococcus aureus. Briefly: Bacteriostatic activity against constitutive beta-lactamase negative methicillin-resistant Staphylococcus aureus COL NRS100 infected in human THP-1 cells assessed as decrease in bacterial growth after 24 hrs at pH 5.5. It counts as functional. The essentials:
(§6)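 Human THP-1 macrophages infected with each S. aureus strain. Cloxacillin added extracellularly at about 0.01× to 100× the broth MIC measured at pH 5.5, with gentamicin 0.5 mg/liter to stop extracellular growth. Incubated 24 h. CFU counted per mg cell protein as change from the post-phagocytosis inoculum, n = 3. Emin, Emax and EC50 from a Hill fit; static concentration by graphical interpolation.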

Data set [12] has as its system Staphylococcus aureus. Briefly: Bacteriostatic activity against animal acquired methicillin-resistant Staphylococcus aureus N7112046 infected in human THP-1 cells assessed as decrease in bacterial growth after 24 hrs at pH 5.5. The class given is functional. A digest of the protocol:
as §6

Data set [13] deals with Staphylococcus aureus. Briefly: Antimicrobial activity against hospital acquired methicillin-resistant and vancomycin-intermediate Staphylococcus aureus NRS18 obtained from wound, skin and soft tissue infection of patient infected in human THP-1 cells assessed as decrease in bacterial count from original inoculum at high compound concentration after 24 hrs at pH 5.5. The class given is functional. The essentials: as §4

Data set [14] deals with Staphylococcus aureus. Nature of the data set: Antimicrobial activity against constitutive beta-lactamase negative methicillin-resistant Staphylococcus aureus COL NRS100 infected in human THP-1 cells assessed as increase in bacterial count from original inoculum at low compound concentration after 24 hrs at pH 5.5. It counts as functional. The essentials:
as §4

The nature of data set [15]: Chemical stability of the compound assessed as compound remaining after 24 hrs in PBS buffer by HPLC analysis at pH 7.4. The class given is physicochemical. The note with it: read-out: Activity. A digest of the protocol: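 Drug at 50 mg/liter initial concentration incubated 24 h at 37°C in buffered medium at pH 7.4 or 5.5. Remaining drug measured by HPLC signal disappearance; mobile phase 25 mM phosphate buffer pH 6.7 with acetonitrile (75:25).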

The test system of data set [16] is Staphylococcus aureus. Briefly: Antimicrobial activity against Panton-valentine leukocidin positive community acquired methicillin-resistant Staphylococcus aureus NRS192 obtained from patient with pneumonia and septic arthritis infected in human THP-1 cells assessed as decrease in bacterial growth after 24 hrs at pH 5.5. The class given is functional, organism-based. The following applies: NRS192, THP-1, 24 h. The essentials: as §4

Data set [17] relates to Staphylococcus aureus. Briefly: Antimicrobial activity against intracellular hospital acquired methicillin-resistant Staphylococcus aureus ATCC 33591 activated infected in human THP-1 cells assessed as decrease in bacterial growth after 24 hrs at pH 7.4. The class given is functional, organism-based. The note with it: ATCC 33591, THP-1, 24 h. The essentials:
as §5

In data set [18] the test system is Staphylococcus aureus. Briefly: Antimicrobial activity against Panton-valentine leukocidin positive community acquired methicillin-resistant Staphylococcus aureus N4090440 obtained from wound infection of patient by broth microdilution method at pH 5.5. It counts as functional.
For data set [19], the system named is Staphylococcus aureus. Briefly: Bacteriostatic activity against Panton-valentine leukocidin positive community acquired methicillin-resistant Staphylococcus aureus N4042228 infected in human THP-1 cells assessed as decrease in bacterial growth after 24 hrs at pH 5.5. It counts as functional. The essentials:
as §6

Data set [20] has as its system Staphylococcus aureus. Briefly: Antimicrobial activity against intracellular hospital acquired methicillin-resistant Staphylococcus aureus ATCC 33591 infected in human Calu3 cells assessed as increase in bacterial count from original inoculum at low compound concentration after 24 hrs at pH 7.4. It counts as functional, Calu-3. A digest of the protocol: as §3
The subject of data set [21] is Staphylococcus aureus. Briefly: Antimicrobial activity against intracellular beta-lactamase negative methicillin-susceptible Staphylococcus aureus ATCC 25923 infected in activated human THP-1 cells assessed as increase in bacterial count from original inoculum at low compound concentration after 24 hrs at pH 7.4. The class given is functional.

Molecules are shown by their SMILES. Converted amounts (≈) assume the structure as drawn.

Take `Cc1onc(-c2ccccc2Cl)c1C(=O)N[C@@H]1C(=O)N2[C@@H]1SC(C)(C)[C@@H]2C(=O)O` [CLOXACILLIN]: the MIC (commonly the least concentration at which growth counts as inhibited) against Staphylococcus aureus [1] amounted to 16 mg/L (≈ 36.7 µM); with Staphylococcus aureus [5], 0.5 mg/L (≈ 1.15 µM); in the data set on Staphylococcus aureus [18], 0.03 mg/L (≈ 0.0688 µM). Moreover, the log10cfu amounted to 2.64 with Staphylococcus aureus [2]; 3.19 with Staphylococcus aureus [7]; 0.63 with Staphylococcus aureus [10]; 0.57 in the data set with Staphylococcus aureus [13]; 2.42 with Staphylococcus aureus [14]; 2.39 with Staphylococcus aureus [20]. Moreover, the log10cfu with Staphylococcus aureus [21] was determined as 3.05. Also, the EC50 with Staphylococcus aureus [3] came out at 0.42 mg/L (≈ 0.964 µM); in the data set with Staphylococcus aureus [4], 5.67 ×MIC; in the data set with Staphylococcus aureus [9] it was 4.25 ×MIC; with Staphylococcus aureus [16] it was 6.07 ×MIC; in the data set on Staphylococcus aureus [17], 0.32 mg/L (≈ 0.734 µM). Also, the Activity in the data set on Staphylococcus aureus [6] was found to be 1.6 mg/L; with Staphylococcus aureus [8], 1 mg/L; in the data set on Staphylococcus aureus [11], 8.31 ×MIC; in the data set with Staphylococcus aureus [12] it was 17.8 ×MIC; with Staphylococcus aureus [19], 45.7 ×MIC. The remaining at 24 h in [15] turned out to be 97.8%.

The record behind these values is ChEMBL document CHEMBL1649111, “Restoration of susceptibility of intracellular methicillin-resistant Staphylococcus aureus to beta-lactams: comparison of strains, cells, and antibiotics” (Antimicrob Agents Chemother, 2008).
